Screens as filed in PubChem BioAssay.
Hits are enriched below; roughly 2.1% of the tested compounds scored in any of these assays.
STEP inh = blocks human striatal-enriched tyrosine phosphatase; P54829; recombinant STEP, OMFP fluorogenic substrate, fluorescence; inhibition, % at 20 µM; 360,000 tested, 0.25% active; AID 588621;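 active = inhibition at 20 µM, scaled per plate between control wells, above about 37%, limit read from the data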
Target sequence (P54829 whole entry, looked up): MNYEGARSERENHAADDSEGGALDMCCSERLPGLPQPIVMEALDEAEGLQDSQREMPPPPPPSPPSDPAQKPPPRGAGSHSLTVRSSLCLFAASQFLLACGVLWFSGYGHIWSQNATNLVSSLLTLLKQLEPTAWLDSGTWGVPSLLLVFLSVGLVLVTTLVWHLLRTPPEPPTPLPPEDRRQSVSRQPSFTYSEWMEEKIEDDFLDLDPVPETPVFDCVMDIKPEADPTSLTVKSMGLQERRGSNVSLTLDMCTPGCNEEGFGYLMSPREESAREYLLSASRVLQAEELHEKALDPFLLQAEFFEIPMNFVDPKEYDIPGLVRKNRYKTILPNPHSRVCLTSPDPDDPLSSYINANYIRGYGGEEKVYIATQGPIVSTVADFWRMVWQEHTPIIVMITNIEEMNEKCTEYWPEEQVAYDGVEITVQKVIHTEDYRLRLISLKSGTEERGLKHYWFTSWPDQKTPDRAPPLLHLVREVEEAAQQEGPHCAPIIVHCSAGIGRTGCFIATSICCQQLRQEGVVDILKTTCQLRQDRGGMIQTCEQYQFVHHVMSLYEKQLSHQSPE
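Test system: STEP tyrosine phosphatase / Reagent: OMFP at 25 µM / Doses: 20 µM, 1% DMSO / Read-out: percent inhibition scaled to no-enzyme and uninhibited-enzyme controls, plate-pattern corrected / Detection: FITC-channel fluorescence of OMFP product / Medium: Bis-Tris buffer pH 6.0, 2.5 mM DTT, 0.005% Tween 20 / Schedule: 20 min at room temperature, dark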
GRK2 inh = blocks RNA aptamer binding to human GRK2; bead flow cytometry, FAM-aptamer displacement from GRK2; 330,000 tested, 0.59% active; inhibition of aptamer binding, % at 10 µM;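 active = inhibition of aptamer binding above 40%, roughly 3 SD of noise, on plates passing a quality check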;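 note: median bead fluorescence of bound FAM aptamer so fluorescent compounds give negative values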
LMPTP block = LMPTP (human) inhibition; recombinant LMPTP-A, OMFP fluorogenic substrate, fluorescence intensity; P24666; inhibition, % at 20 µM; 360,000 tested, 0.22% active; AID 651560;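 active = compounds that cut the enzyme signal by at least half of the control window in the single-dose screen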
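Test system – LMPTP-A enzyme · Amount – LMPTP-A at 0.625 nM final in the reaction · Buffer or medium – Bis-Tris pH 6.0, DTT, detergent · Reagent – OMFP 400 µM · Doses – single 20 µM dose · Schedule – reaction 50 min, room temperature, dark · Detection – fluorescence intensity of OMFP turnover product · Evaluation – percent inhibition versus substrate-only and uninhibited controls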
SUMO1 PPI mod = SUMO1-SIM interaction modulation; AID 602429; inhibition, % at 20 µM; SUMO1 binding to a labelled peptide, TR-FRET, 1 h; 360,000 tested, 0.33% active; P63165; in the data active = inhibition above about 37%
DNMT1 block = DNMT1 (human) enzyme inhibition. inhibition (reported as % activation of signal), % at 10 µM. P26358. 360,000 tested, 0.83% active. DNMT1 molecular beacon, Hinp1I cleavage, fluorescence; in the data active = inhibition above about 50%
Scp1 inh = Scp-1 (human) phosphatase inhibition; Q9GZU7; Recombinant Scp1, phosphopeptide, malachite green phosphate absorbance; inhibition, % at 20 µM; 340,000 tested, 0.88% active; AID 493091;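 active = inhibition above about 50% at 20 µM, limit read from the data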
Target sequence (Q9GZU7 76-261 limits assumed): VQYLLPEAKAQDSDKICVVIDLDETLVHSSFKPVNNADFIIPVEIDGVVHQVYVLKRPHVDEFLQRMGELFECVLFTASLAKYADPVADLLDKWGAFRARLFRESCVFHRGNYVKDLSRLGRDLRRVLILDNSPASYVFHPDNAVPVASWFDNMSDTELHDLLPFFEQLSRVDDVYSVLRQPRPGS
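Material – SCP-1 phosphatase catalytic domain, residues 76-261 · Buffer or medium – Acidic Tris acetate buffer with magnesium and detergent · Also added – Phospho 17-mer peptide substrate · Compound – single 20 µM dose, 1% DMSO · Times – 45 min room-temperature reaction, 5 min colour, 30 min stabiliser · Technique – Phosphate-binding colour reagent, absorbance read at 630 nm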
GRK2 inh confirm = confirmation of human GRK2 inhibitors displacing RNA aptamer; shares compounds with GRK2 inh; bead-bound GRK2, FAM-aptamer displacement, flow cytometry; aptamer displacement, % at 10 µM; 2,000 tested, 4% active;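 active = aptamer displacement above 40%, near three times the noise of non-fluorescent compounds, on plates passing quality checks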;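 note: negative values mostly reflect intrinsic compound fluorescence rather than true enhancement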
Aptamer quench = quenches fluorescent RNA aptamer, GRK2 hit artifact. shares compounds with GRK2 inh. Fluorescent RNA aptamer beads, quenching, flow cytometry; hits give high values. fluorescence change (kMESF span), kMESF (concentration not given with the values). 110 tested, under 10 active. AID 504521;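 active = compounds whose bead fluorescence drops by more than 37 kMESF across the dose range, marking them as dye quenchers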
FAM quench CP1 = counter-screen for GRK2 aptamer inhibitors: fluorescent aptamer quenchers | 2,000 tested, under 10 active | fluorescence response (% of DMSO), % at 10 µM | Carboxyfluorescein RNA aptamer on beads, flow cytometry quenching; hits give low values | shares compounds with GRK2 inh;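 active = compounds that quench the bead-bound fluorescent RNA probe, cutting fluorescence to under half of the solvent control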;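 note: counterscreen run without GRK2 so only probe quenching by compound is measured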
GRK2 confirm 2 = confirmation of human GRK2 inhibitors binding RNA aptamer site. bead-bound GRK2, FAM-aptamer displacement, flow cytometry. AID 504782. inhibition of aptamer binding, % at 10 µM. 360 tested, under 10 active. shares compounds with GRK2 inh;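 active = inhibition of aptamer binding above 40%, about triple the noise seen with nonglowing compounds, on plates passing quality control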;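 note: negative values mostly come from compounds that fluoresce themselves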
FAM quench SP = counter-screen for GRK2 binding hits: quenchers of fluorescent RNA aptamer; shares compounds with GRK2 inh; carboxyfluorescein RNA aptamer beads, flow cytometry quenching; hits give low values; fluorescence response vs DMSO, % at 10 µM; 360 tested, under 10 active; AID 588494;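 active = response vs DMSO under 50%, meaning signal dropped by over half, treated as fluorescence quencher; inconclusive = no clear call, values can overlap the other calls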;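 note: labelled aptamer on streptavidin beads without GRK2 as a quench counter-screen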
Of the large screens only hits and unclear results are named; the others gave an inactive call (follow-up assays come after a bar, where shown).

CSc1ccccc1OCc1cc(C(=O)N2CCC(Oc3cccnc3)CC2)no1	none (no result: Scp1 inh)
O=C(CCC(=O)N/N=C/c1ccco1)N/N=C/c1ccco1	none
COc1ccc(-c2nn(-c3ccccc3)cc2/C=C2/SC(=S)N(CCC(=O)O)C2=O)c(C)c1	GRK2 inh 80.0 | GRK2 inh confirm inactive | FAM quench CP1 inactive
Cc1noc(C)c1C(=O)OC(C)C(=O)NC(C)c1ccc(Cl)cc1Cl (stereo not given)	none
CCC(C)NC(=O)Cn1cnc2sc(C)cc2c1=O (stereo not given)	GRK2 inh 43.0 | GRK2 inh confirm inactive | FAM quench CP1 inactive
CN(C)c1ccc(/C=C(\C#N)C(=O)NCc2ccco2)cc1	none (no result: STEP inh, LMPTP block, SUMO1 PPI mod, DNMT1 block, Scp1 inh)
COc1cccc(C(NC(C)=O)c2ccc3cccnc3c2O)c1 (stereo not given)	GRK2 inh 80.0 | GRK2 inh confirm inactive | FAM quench CP1 inactive
CCCCCCCCN1C(=O)[C@H](CC(=O)NCc2cccc3ccccc23)C[C@@]2(C(=O)OCC)CCCC=C12	none (no result: STEP inh, GRK2 inh, DNMT1 block, Scp1 inh)
O=C(O)CSc1nc2sc3c(c2c(=O)n1Cc1ccccc1)CCCCC3	none
Cc1ccc(C(=O)N2CCN(S(=O)(=O)c3ccccc3[N+](=O)[O-])CC2)o1	none
Cn1c(SCc2cccc([N+](=O)[O-])c2)nc2ccccc2c1=O	GRK2 inh 47 | GRK2 inh confirm inactive | FAM quench CP1 inactive
COC(=O)c1ccc(/C=C/C(=O)OCC(=O)Nc2cc(C)on2)cc1	none
CCN1/C(=C/c2ccc3cccc(C)c3[n+]2CC)Sc2ccccc21	GRK2 inh 91.0 | GRK2 inh confirm 68.8 | Aptamer quench inactive | FAM quench CP1 inactive
Cc1nn(C)c(C(=O)N2CCc3ccccc32)c1Br	GRK2 inh 41 | GRK2 confirm 2 inactive | FAM quench SP inactive
COc1ccccc1NC(=O)C(C)OC(=O)c1nc2nc(C)cc(C)n2n1 (stereo not given)	none
CCOC(=O)Nc1ccc2c(c1)nc(CN1CCN(C(C)=O)CC1)n2C	GRK2 inh 68.0 | GRK2 inh confirm inactive | FAM quench CP1 inactive
O=C1N/C(=C/c2cccn2-c2ccccc2)C(=O)N1Cc1ccccc1F	none
COc1ccc(S(=O)(=O)NCC(c2ccc(F)cc2)N2CCN(C)CC2)cc1 (stereo not given)	GRK2 inh 76.0 | GRK2 inh confirm 46.3 | Aptamer quench inactive | FAM quench CP1 inactive
CCCCCC(=O)N1C[C@H](O)[C@@H](n2cc(-c3ccc(F)cc3)nn2)C[C@@H]1c1ccc(OC)cc1	none (no result: GRK2 inh, Scp1 inh)
O=c1c2c([N+](=O)[O-])cc([N+](=O)[O-])cc2nc2ccccn12	GRK2 inh 69.0 | GRK2 inh confirm inactive | FAM quench CP1 inactive
COc1ccccc1NC(=O)NCCCl	GRK2 inh 60.0 | GRK2 confirm 2 inactive | FAM quench SP inactive
CN(C)S(=O)(=O)c1ccc(Nc2nc(C3CC3)nc3c2nnn3Cc2ccccc2Cl)cc1	GRK2 inh 77.0 | GRK2 confirm 2 inactive | FAM quench SP inconclusive
O=C(O)CCNc1cc(N2CCN(C(=O)c3ccco3)CC2)c2noc3c2c1C(=O)c1ccccc1-3	STEP inh 41, GRK2 inh 83, SUMO1 PPI mod 50, DNMT1 block 106, Scp1 inh 81 | GRK2 inh confirm inactive | FAM quench CP1 inactive
COc1ncnc2c1ncn2CCCN(CCCc1ccccc1)CCCn1cnc2c(OC)ncnc21	none (no result: GRK2 inh, Scp1 inh)
CCCCn1nnnc1C(c1cc2ccccc2o1)N1CCN(C(=O)OC(C)(C)C)CC1 (stereo not given)	none (no result: STEP inh, GRK2 inh, DNMT1 block, Scp1 inh)
O=C(NNC(=O)c1cccs1)c1ccc(Cl)c(S(=O)(=O)N2CCCC2)c1	none
Cc1cc(C)cc(C(=O)Nc2cccnc2)c1	GRK2 inh 82.0 | GRK2 inh confirm inactive | FAM quench CP1 inactive
Cc1cc(Cl)ccc1N(CC(=O)NCc1ccc2c(c1)OCO2)S(C)(=O)=O	GRK2 inh 100.0 | GRK2 inh confirm inactive | FAM quench CP1 inactive
Cc1cc2c(cc1S(=O)(=O)N1CCc3ccccc31)NC(=O)CO2	GRK2 inh 73.0 | GRK2 inh confirm inactive | FAM quench CP1 inactive
Cc1ccc(S(=O)(=O)N2CCN(C(=O)c3cc4c(s3)CCCC4)CC2)c(C)c1	GRK2 inh 49.0 | GRK2 inh confirm inactive | FAM quench CP1 inactive
COCCCNC(=O)C1CC(=O)N(Cc2ccc(OC)cc2)C1 (stereo not given)	none
CCCn1c(=N)c(C(=O)NCc2ccc3c(c2)OCO3)cc2c(=O)n3cccc(C)c3nc21	GRK2 inh 78.0 | GRK2 inh confirm inactive | FAM quench CP1 inactive
CCOC(=O)C1=C(C(F)(F)F)Nc2ncnn2C1c1cccc(OC)c1OC (stereo not given)	GRK2 inh 81 | GRK2 confirm 2 inactive | FAM quench SP inactive
Cc1ccc(-c2noc(CSc3nnc(-c4ccncc4)n3-c3ccc(C)cc3)n2)cc1	GRK2 inh 99 | GRK2 inh confirm inactive | FAM quench CP1 inactive
CCn1c(CNC(=O)c2ccccc2F)nnc1SCC(=O)NC1CCCCC1	none
CCC(=O)N1c2ccc(S(=O)(=O)CCC(=O)NCc3cccs3)cc2CC1C (stereo not given)	none | GRK2 confirm 2 inactive | FAM quench SP inactive
Cc1ccc(-c2csc(N(CCCN3CCOCC3)C(=O)c3ccco3)n2)cc1	none | GRK2 inh confirm inactive | FAM quench CP1 inactive
CC1CCc2c(sc(NC(=O)CSc3ncn[nH]3)c2C#N)C1 (stereo not given)	none
O=C(COC(=O)CSc1ccc(F)cc1)NCc1ccco1	none
O=C(c1ccccc1C(=O)N1CCN(c2ccccc2F)CC1)N1CCN(c2ccccc2F)CC1	GRK2 inh 77.0 | GRK2 inh confirm inactive | FAM quench CP1 inactive
CC1Cc2c([nH]c3ccccc23)C2c3ccccc3CN12 (stereo not given)	none
O=[N+]([O-])c1ccc2nc(-c3ccc(Cl)cc3)[nH]c2c1	none
CCOC(=O)C(C)Sc1nc2c(c(=O)[nH]c(=O)n2C)n1C/C=C(/C)Cl (stereo not given)	GRK2 inh 58.0 | GRK2 inh confirm 57.7 | Aptamer quench inactive | FAM quench CP1 inactive
COc1cccc(CC2(CO)CCCN(Cc3cn[nH]c3-c3cc(C)ccc3C)C2)c1 (stereo not given)	none | GRK2 inh confirm inactive | FAM quench CP1 inactive
